CR mimetic SO: caloric restriction mimetics inhibiting age-related superoxide in yeast; S. cerevisiae aged cells, superoxide DHE fluorescence; stronger effect = lower value; superoxide response (% of plate mean), % at 10 µM; actives 0.18% (n = 330,000); AID 2690;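 active = superoxide response under a set limit, about three screen SD below normal, cut at about 65% in these data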;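 also: yeast aged for seven days with compound at 30 °C before DHE staining; 100% = average MFI of all compound-treated wells on the plate with controls excluded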
Cneo AK release: Cryptococcus neoformans lysis via adenylate kinase release; C. neoformans lysis, adenylate kinase release luminescence, 4 h; normalised: neutral wells 0, clomiphene wells 100; lysis activity, % at 15 µM; actives 0.2% (n = 360,000); AID 651654;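 active = mean lysis activity across replicates of at least 80%, whatever share of replicates individually reach that level; inactive = mean lysis activity below 80%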
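Assay system: log-phase C. neoformans yeast / Quantity: yeast cell density of 5 × 10^6 cells/mL / Medium: fresh YPD growth medium / Compound: single dose / Timing: static 4 h at 37 °C with compound, 1 h detection / Measured by: adenylate kinase release luminescence / Read-out: lysis from increased AK signal / Benchmarks: Clomiphene as positive lysis control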
Mot1-301 SUMO: inhibitors of SUMOylation pathway: yeast Mot1-301 growth rescue; S. cerevisiae Mot1-301 growth rescue, ATP luminescence, 38.5C; percent above DMSO median, 100 means doubled; growth rescue, % at 18.8 µM; actives 1% (n = 320,000);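 active = every valid replicate shows activation above 250% relative to neutral control wells; inactive = the rest, any valid replicate at or below 250%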;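 also: OY570 slx delta 5 strain wells were the positive control but not used for scaling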
PglD inh: PglD (C. jejuni) enzyme inhibition. inhibition, % at 12.5 µM. AID 602405. actives 0.098% (n = 360,000). purified PglD enzyme, DTNB colorimetric CoA detection; in the data active = inhibition above about 16%, passing the limit was not always enough
rRNA inh HTS: inhibitors of bacterial rRNA selective over humanized ribosomes; E. coli WT GFP vs humanized-ribosome RFP mutants, fluorescence, 24 h; stronger effect = lower value; DMSO median 0, no signal -100; GFP signal change (wild-type ribosome), % (concentration not given with the values); actives 1.6% (n = 350,000);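 active = significant combined selectivity score with lowered wild-type GFP, culture density cut under 30%, mutant RFP and density less affected; inactive = any of these conditions unmet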
* = called active by the depositor; ! = not confirmed by another sample. Hits are enriched below; roughly 2.2% of the tested compounds scored in any of these assays.

Results for COc1cccc(CN2CCN(C(=O)c3cc(-c4cccnc4)nc4ccc(C)cc34)CC2)c1 ?
CR mimetic SO: 110; rRNA inh HTS: -27*

Results for Oc1ccc(NC(=S)N=Nc2c(O)[nH]c3ccc(Br)cc23)cc1 ?
Cneo AK release: 4; PglD inh: -5; rRNA inh HTS: -23*

What do the screens show for `O=C(Cc1ccccc1)N1CCCC(c2nc(-c3ccc(S(=O)(=O)N4CCCC4)cc3)no2)C1` (stereo not given)?
CR mimetic SO: 112; Cneo AK release: -2; Mot1-301 SUMO: -4; PglD inh: -4; rRNA inh HTS: -26*

How did CC(C)(C)c1cc(CCC(=O)NCC2CCCO2)cc(C(C)(C)C)c1O (stereo not given) do in these assays?
CR mimetic SO: 101; Cneo AK release: 3; Mot1-301 SUMO: 298*; PglD inh: 4; rRNA inh HTS: -5

How did Cc1ccc(S(=O)(=O)N[C@H]2CC[C@H](CC(=O)NCc3ccccc3F)O[C@H]2CO)cc1 do in these assays?
Cneo AK release: 100*; PglD inh: 2; rRNA inh HTS: 1

Results for O=C(Nc1ccccc1F)N1C[C@@H]2[C@H](c3ccccc31)[C@H](CO)N2C(=O)Cc1ccccc1 ?
Cneo AK release: -9; PglD inh: -1; rRNA inh HTS: -43

How did O=C(CCS(=O)(=O)c1ccccc1)Nc1ncc([N+](=O)[O-])s1 do in these assays?
CR mimetic SO: 127; Cneo AK release: -2; Mot1-301 SUMO: 20; PglD inh: -1; rRNA inh HTS: -22*

What do the screens show for `COc1ccc(CN2C[C@H](O)COC[C@H]3O[C@H](CC(=O)NCc4ccccc4Cl)CC[C@@H]32)cc1`?
Cneo AK release: 2; PglD inh: 0; rRNA inh HTS: -7

Results for CC(C)(C)c1cc(C(c2cccnc2)N2CCN(CCO)CC2)cc(C(C)(C)C)c1O (stereo not given) ?
CR mimetic SO: 77; Cneo AK release: -5; Mot1-301 SUMO: 33; PglD inh: 1; rRNA inh HTS: -30*

Results for C/C(=N\NC(=O)c1cc(C)nc2ccccc12)c1ccncc1 ?
CR mimetic SO: 106; Cneo AK release: -7; Mot1-301 SUMO: -5; PglD inh: 2; rRNA inh HTS: 7

How did CN1CCN(C(=O)C[C@@H]2CC[C@H]3[C@@H](COC[C@@H](O)CN3S(=O)(=O)c3cccc(F)c3)O2)CC1 do in these assays?
Cneo AK release: -4; PglD inh: 8; rRNA inh HTS: -2

What do the screens show for `COc1ccccc1Nc1nc(C)c(C(=O)Nc2ccccc2)s1`?
CR mimetic SO: 96; Cneo AK release: -2; Mot1-301 SUMO: 338; PglD inh: 1; rRNA inh HTS: -32*

What do the screens show for `Clc1ccc(-c2c[n+](Cc3ccc(Br)cc3)c3n2CCCCC3)cc1`?
CR mimetic SO: 94; Mot1-301 SUMO: -4; rRNA inh HTS: -52*

What do the screens show for `O=C(C[C@@H]1C=C[C@H](NC(=O)c2ccc3c(c2)OCO3)[C@H](CO)O1)NCc1ccc(Cl)cc1`?
Cneo AK release: -4; PglD inh: 0; rRNA inh HTS: 0

Results for COc1ccccc1S(=O)(=O)N[C@H]1CC[C@@H](CC(=O)N2CCN(C)CC2)O[C@H]1CO ?
Cneo AK release: -5; PglD inh: -1; rRNA inh HTS: 2

Results for CC(=O)c1c(O)c(C)c(-c2ccccc2)n(-c2ccccc2)c1=O ?
CR mimetic SO: 90; Cneo AK release: -2; Mot1-301 SUMO: 30; PglD inh: 2

What do the screens show for `Cc1ccc(S(=O)(=O)N[C@@H]2C=C[C@H](CC(=O)NCCCN(C)C)O[C@@H]2CO)cc1`?
Cneo AK release: 2; PglD inh: 1; rRNA inh HTS: 2

What do the screens show for `Cn1cc([N+](=O)[O-])c(C(=O)Nc2ccc(-c3nc4ccccc4o3)cc2)n1`?
CR mimetic SO: 80; Mot1-301 SUMO: active; rRNA inh HTS: 5

How did COc1cc(C)ccc1OCCOCCOc1cccc2ccc(C)nc12 do in these assays?
CR mimetic SO: 83; Cneo AK release: 6; Mot1-301 SUMO: -6; PglD inh: 3; rRNA inh HTS: -32*

How did S=C(NCc1ccccn1)NN=Cc1ccccn1 do in these assays?
rRNA inh HTS: -19*

Results for CCOC(=O)c1cc(OC(=O)c2cccs2)n(-c2ccccc2)n1 ?
CR mimetic SO: 107; Cneo AK release: 1; Mot1-301 SUMO: 0; PglD inh: 1; rRNA inh HTS: -18*

What do the screens show for `COc1cc(NC(=O)C2CCCCC2)c(OC)cc1NC(=O)c1ccco1`?
CR mimetic SO: 101; Mot1-301 SUMO: 73

What do the screens show for `C[C@@H]1CN([C@H](C)CO)C(=O)c2cc(NC(=O)C3CCCCC3)ccc2O[C@H]1CN(C)C(=O)Nc1ccc(F)cc1`?
Cneo AK release: 3; PglD inh: -2; rRNA inh HTS: -3

How did CC(C)NC(=O)N1CCCN(c2nc3ccc(Cl)cc3s2)CC1 do in these assays?
CR mimetic SO: 91; Cneo AK release: 0; Mot1-301 SUMO: -8; PglD inh: -2; rRNA inh HTS: -24*

How did Cc1ccc2c(c1)C(c1ccc(F)cc1)N(C(=O)c1ccccc1Br)CC(=O)N2 (stereo not given) do in these assays?
CR mimetic SO: 97; Cneo AK release: 0; Mot1-301 SUMO: 1; PglD inh: -2; rRNA inh HTS: -26*

Results for COc1ccc(S(=O)(=O)N(C)C[C@H]2Oc3ncc(/C=C/c4ccccc4)cc3C(=O)N([C@H](C)CO)C[C@@H]2C)cc1 ?
Cneo AK release: 10; PglD inh: 3

How did O=C(O)CCC(=O)Nc1cccc(-c2nnc(-c3ccccc3)o2)c1 do in these assays?
CR mimetic SO: 112; Cneo AK release: 3; Mot1-301 SUMO: 112; PglD inh: 2; rRNA inh HTS: 5

Results for O=S(=O)(CCSc1nc2ccccc2o1)c1nc2ccccc2s1 ?
CR mimetic SO: 116; Cneo AK release: -1; Mot1-301 SUMO: 118; PglD inh: 2; rRNA inh HTS: -32*!

What do the screens show for `Cc1noc(C)c1NC(=O)N(C)C[C@@H]1Oc2ccc(NS(=O)(=O)c3ccc(F)cc3)cc2C(=O)N([C@H](C)CO)C[C@H]1C`?
Cneo AK release: -5; PglD inh: 2; rRNA inh HTS: 1

Results for CC(C#N)Sc1nc2ccccc2c(=O)n1-c1ccccc1 (stereo not given) ?
CR mimetic SO: 97; Cneo AK release: 1; Mot1-301 SUMO: -12; PglD inh: -1; rRNA inh HTS: -22*

Results for COc1cc2c(cc1OC)C(c1c(Cl)cccc1Cl)NC(=O)C2 (stereo not given) ?
CR mimetic SO: 88; Cneo AK release: -1; Mot1-301 SUMO: 0; PglD inh: 2; rRNA inh HTS: 4

How did COc1ccc(C2=NNC(c3cccnc3)=Nc3ccc(OC)cc32)cc1 do in these assays?
CR mimetic SO: 86; Cneo AK release: 0; Mot1-301 SUMO: 4; PglD inh: 2; rRNA inh HTS: 6
